Screens (PubChem BioAssay)
KCNK9 inh – inhibitors of human KCNK9 two-pore domain potassium channel; Q9NPC2; HEK293 KCNK9, FluxOR thallium flux fluorescence; stronger effect = lower value; B-score at 10 µM; hit rate 1.2% among 310,000; AID 488922;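 active = ratio B-score over 3 SD below the library mean, with starting fluorescence within 5 SD of its mean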;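 note: negative B-score means less thallium flux so channel inhibition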
Target sequence (Q9NPC2 whole entry, looked up, the tested form may be a part): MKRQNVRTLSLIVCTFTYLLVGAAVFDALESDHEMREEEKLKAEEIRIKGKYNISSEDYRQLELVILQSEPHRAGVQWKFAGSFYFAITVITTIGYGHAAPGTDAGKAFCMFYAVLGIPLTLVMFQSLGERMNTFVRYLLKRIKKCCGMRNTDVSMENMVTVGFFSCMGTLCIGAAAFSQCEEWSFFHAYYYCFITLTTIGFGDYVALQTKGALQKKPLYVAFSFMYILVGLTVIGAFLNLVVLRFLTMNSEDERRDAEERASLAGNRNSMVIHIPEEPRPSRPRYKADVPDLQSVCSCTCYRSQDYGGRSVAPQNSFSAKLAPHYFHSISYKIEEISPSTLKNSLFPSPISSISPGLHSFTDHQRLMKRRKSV
Kir21 block – blocks the mouse Kir2.1 inward-rectifier potassium channel | HEK293-Kir2.1, FluxOR thallium flux fluorescence; stronger effect = lower value | B-score at 10 µM | AID 1672 | P35561 | hit rate 0.85% among 310,000;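 active = fluorescence ratio B-score at or below minus 3 SD of library scores, with starting-brightness B-score within 2 SD, cut at about -4.2 in these data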;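 note: channel flux triggered by added potassium and thallium sulfate stimulus; B-score of peak minus minimum fluorescence over baseline after thallium stimulus; more negative B-score means stronger Kir2.1 block with less thallium influx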
KCNK3 inh – human KCNK3 channel inhibition, primary screen; O14649; CHO-KCNK3 thallium flux, FluxOR fluorescence; stronger effect = lower value; B-score at 10 µM; hit rate 0.84% among 340,000; AID 602410;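 active = B-score under library mean minus 4 SD, starting fluorescence ratio at most library mean plus 5 SD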;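 note: more negative B-score means stronger inhibition of thallium flux through KCNK3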
KCNQ1 block – inhibitors of human KCNQ1 potassium channel; P51787; CHO-K1 KCNQ1, FluxOR thallium flux fluorescence; stronger effect = higher value; B-score at 10 µM; hit rate 1.3% among 310,000;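 active = compounds whose thallium flux B-score, printed positive for inhibition, exceeds three library SD while starting fluorescence stays within three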;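 note: channel opened by potassium depolarization with thallium stimulus after 20 min compound exposure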
KCNQ1 pot – potentiators or activators of human KCNQ1 potassium channel. CHO-K1 KCNQ1, thallium flux FluxOR fluorescence; stronger effect = higher value. B-score at 10 µM. hit rate 0.35% among 310,000. AID 2648;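 active = fluorescence ratio B-score, a plate-corrected score, at least three library SD, with initial intensity B-score within 5 SD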
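Assay system: CHO-K1 cells stably expressing KCNQ1; Medium: assay buffer with matched DMSO; Also added: K+/Tl+ depolarizing stimulus; Dosing: single dose; Timing: dye 90 min, compound 20 min, room temperature; Measured by: kinetic FluxOR thallium fluorescence, 10-s 1-Hz baseline, 110-s post-stimulus read; Read-out: peak-minus-minimum fluorescence over initial fluorescence, negative-control normalized, B-scored.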
hERG protect – hERG (human) protection from proarrhythmic block; Q12809; activation (rescue from dofetilide block), less the hit threshold, % at 10 µM; hit rate 0.51% among 310,000; AID 1511; CHO-hERG, FluxOR thallium flux, dofetilide IC70 present;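 active = activation above the mean of controls blocked by dofetilide plus 5 SD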;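 note: thallium influx through hERG after potassium depolarization seen as dye fluorescence rise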
Starred values were filed as active, the others as inactive. Shown are actives, neighbours in structure and some others; about 3.8% of the full set was active somewhere.

For Fc1ccc(-c2nnc3ccc(N4CCc5ccccc5C4)nn23)cc1 the results were KCNK9 inh inactive, Kir21 block -0.79, KCNK3 inh inactive, KCNQ1 block inactive, KCNQ1 pot inactive and hERG protect -10.
For O=[N+]([O-])/C=C/c1c(OCc2ccccc2)ccc2ccccc12 the results were KCNK9 inh -11*, Kir21 block -7.9*, KCNK3 inh inactive, KCNQ1 block inactive, KCNQ1 pot inactive and hERG protect 2.
For CCN(CC1COc2ccccc2O1)S(=O)(=O)c1ccc(C)cc1 (stereo not drawn) the results were KCNK9 inh inactive, Kir21 block -4.8*, KCNK3 inh inactive, KCNQ1 block inactive, KCNQ1 pot inactive and hERG protect -12.
`Cc1ncc(CN2CCCC(C(=O)Nc3ccc(-c4cccc(F)c4)cc3)C2)n1C` (stereo not drawn) gave KCNK9 inh inactive, Kir21 block -4.3*, KCNK3 inh inactive, KCNQ1 block inactive, KCNQ1 pot inactive and hERG protect -20.
For CCCCNC(=O)Cn1c(=O)oc2cc(S(=O)(=O)N3CC(C)CC(C)C3)ccc21 (stereo not drawn) the results were KCNK9 inh inactive, Kir21 block 0.03, KCNK3 inh inactive, KCNQ1 block inactive, KCNQ1 pot inactive and hERG protect -12.
For CSc1ccc2c(c1)C(N1CCN(C)CC1)Cc1ccc(F)cc1S2 (stereo not drawn) the results were KCNK9 inh inactive, Kir21 block -3.1, KCNK3 inh inactive, KCNQ1 block inactive, KCNQ1 pot inactive and hERG protect -34.
`Cc1cccc(Oc2ccccc2NC(=O)CSCC(=O)Nc2cc(C)on2)c1` gave KCNK3 inh inactive.
`CCOC(=O)C1=NNC(C(=O)c2ccc(Cl)cc2)C1c1ccc(OC)cc1` (stereo not drawn) gave KCNK9 inh inactive, Kir21 block -0.17, KCNK3 inh inactive, KCNQ1 block inactive, KCNQ1 pot inactive and hERG protect -6.
For Cc1ccc(C(C)C)c(OCC(=O)NCC(c2cccs2)N2CCOCC2)c1 (stereo not drawn) the results were KCNK9 inh inactive, Kir21 block -6.2*, KCNK3 inh inactive, KCNQ1 block inactive, KCNQ1 pot inactive and hERG protect -15.
For COc1ccc(/C=N/Nc2nc(Nc3ccccc3)nc(N3CCCCC3)n2)cc1OC the results were KCNK9 inh inactive, Kir21 block 0.62, KCNK3 inh inactive, KCNQ1 block 7*, KCNQ1 pot inactive and hERG protect -13.
O=C1CSC(c2cccnc2)N1Cc1ccc(Cl)cc1Cl (stereo not drawn) was read as KCNK9 inh inactive, Kir21 block -4.4*, KCNK3 inh inactive, KCNQ1 block inactive, KCNQ1 pot inactive and hERG protect -3.
Screening COc1cc(CNCc2ccco2)ccc1OCc1ccccc1 returned KCNK9 inh inactive, Kir21 block 0.02, KCNK3 inh inactive, KCNQ1 block inactive, KCNQ1 pot inactive and hERG protect -10.
Screening CC1(C)Cc2cccc(C(=O)Nc3ccncc3)c2O1 returned KCNK9 inh inactive, Kir21 block -0.56, KCNK3 inh inactive, KCNQ1 block inactive, KCNQ1 pot inactive and hERG protect -6.
Screening C=CCn1c(SCc2ccccc2C#N)nnc1-c1cc(Br)ccc1O returned KCNK9 inh inactive, Kir21 block -8.3*, KCNK3 inh inactive, KCNQ1 block inactive, KCNQ1 pot inactive and hERG protect -26.
Screening COc1ccc(C#Cc2ccc3c(c2)c(=O)c2ccccc2n3C)cc1 returned KCNK9 inh -7.4*, Kir21 block -0.3, KCNK3 inh inactive, KCNQ1 block inactive, KCNQ1 pot inactive and hERG protect -20.
COC(=O)C1=C(C)NC2=C(C(=O)CCC2)C1c1ccc(-c2ccsc2C(=O)OC)o1 (stereo not drawn) was read as KCNK9 inh inactive, Kir21 block -1.5, KCNK3 inh inactive, KCNQ1 block inactive, KCNQ1 pot inactive and hERG protect 14*.
For Cc1ccc(S(=O)(=O)N(C)C)cc1-n1c(SCC(=O)Nc2ccc(F)cc2Cl)nc2ccccc2c1=O the results were KCNK9 inh -8*, Kir21 block -2.6, KCNK3 inh inactive, KCNQ1 block inactive, KCNQ1 pot inactive and hERG protect -7.
For O=C(c1cccc(N2CCNC2=O)c1)N1CCCC(Nc2cccc(F)c2)C1 (stereo not drawn) the results were KCNK9 inh inactive, Kir21 block 2.6, KCNK3 inh inactive, KCNQ1 block inactive, KCNQ1 pot inactive and hERG protect -11.
Screening CCC(Sc1ncccc1C(=O)Oc1cccc([N+](=O)[O-])c1)C(=O)Nc1ccccc1OC (stereo not drawn) returned KCNK9 inh -7.9*, Kir21 block -0.98, KCNK3 inh inactive, KCNQ1 block inactive, KCNQ1 pot inactive and hERG protect -8.
Screening COC(=O)CCC(=O)c1oc2ccccc2c1NC(=O)CCCN1C(=O)c2ccccc2C1=O returned KCNK9 inh inactive, Kir21 block 2.2, KCNK3 inh inactive, KCNQ1 block inactive, KCNQ1 pot inactive and hERG protect -6.
For Cc1ccc(-c2ccc([C@H]3[C@H]4C=CC[C@@H](C)[C@@H]4C(=O)N3Cc3ccccc3)c(F)c2)cc1 the results were KCNK9 inh inactive, Kir21 block 0.18, KCNK3 inh inactive, KCNQ1 block inactive, KCNQ1 pot inactive and hERG protect -9.
Screening Cc1ccc(C(CNC(=O)C(=O)Nc2ccc3c(c2)OCCO3)N2CCN(C)CC2)cc1 (stereo not drawn) returned KCNK9 inh inactive, Kir21 block 1.6, KCNK3 inh inactive, KCNQ1 block inactive, KCNQ1 pot inactive and hERG protect -13.
For COCCNC(=S)N(CCc1c(C)[nH]c2ccc(OC)cc12)Cc1cccnc1 the results were KCNK9 inh inactive, Kir21 block 0.29, KCNK3 inh inactive, KCNQ1 block inactive, KCNQ1 pot inactive and hERG protect -4.
`CCOCCCNC(=S)N1CCN(Cc2ccco2)CC1` gave KCNK9 inh inactive, Kir21 block 1.2, KCNK3 inh inactive, KCNQ1 block inactive, KCNQ1 pot inactive and hERG protect -3.
For Cc1ccc(S(=O)(=O)NCc2ccc(C(=O)NCCCN3CCC(Cc4ccccc4)CC3)cc2)cc1 the results were KCNK9 inh inactive, Kir21 block -3.9, KCNK3 inh inactive, KCNQ1 block 6*, KCNQ1 pot inactive and hERG protect -21.
O=C(NCC1CC1)c1cc(-c2ccccc2)nn1CC1CC(c2cccc([N+](=O)[O-])c2)=NO1 (stereo not drawn) was read as KCNK9 inh -8.3*, Kir21 block 2.8, KCNK3 inh inactive, KCNQ1 block inactive, KCNQ1 pot inactive and hERG protect -8.
